Converted amounts (≈) assume the structure as drawn.
Assays:
[1] = Aqueous solubility at pH 7.4; type: physicochemical; settings: buffer
Outline: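 Solubility determined in water at pH 7.4.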

[2] = Ratio of drug level in liver to plasma in Sprague-Dawley rat at 3 mg/kg, po after 4 hrs; type: ADME, organism-based; set-up: dose 3 mg/kg, route oral; settings: liver and plasma
Outline: (§1)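 Sprague–Dawley rats were given a single 3 mg/kg dose iv or po. Plasma and liver concentrations were measured at 1, 4, 8 and 12 h. Liver was not sampled at 1, 4 or 8 h after iv dosing. Liver-to-plasma concentration ratio was calculated at each time point.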

Cynomolgus monkey [3] = experiment: AUC (0 to infinity) in cynomolgus monkey at 5 mg/kg, iv; type: ADME, organism-based, Macaca fascicularis, Plasma; set-up: time infinity, dose 5 mg/kg, route intravenous; settings: in vivo
Cynomolgus monkey [4] = experiment: AUC (0 to infinity) in cynomolgus monkey at 5 mg/kg, po; type: ADME, organism-based, Macaca fascicularis, Plasma; set-up: time infinity, dose 5 mg/kg, route oral; settings: in vivo
[5] = Ratio of drug level in liver to plasma in Sprague-Dawley rat at 3 mg/kg, po after 1 hr; type: ADME, organism-based; set-up: dose 3 mg/kg, route oral; settings: liver and plasma; outline: as §1
[6] = Oral bioavailability in Sprague-Dawley rat; type: ADME, organism-based; settings: in vivo
Outline: (§2)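 Sprague–Dawley rats got a single 3 mg/kg dose iv or po, with n = 12 (po) and 3 (iv). Plasma concentrations were followed over time to derive PK parameters.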

Rattus norvegicus [7] = experiment: AUC (0 to infinity) in iv dosed Sprague-Dawley rat; type: ADME, organism-based, Plasma; set-up: time infinity, route intravenous; settings: in vivo; outline: as §2
[8] = Oral bioavailability in cynomolgus monkey at 5 mg/kg; type: ADME, organism-based, Macaca fascicularis; settings: in vivo
[9] = Volume of distribution at steady state in iv dosed Sprague-Dawley rat; type: ADME, organism-based; settings: in vivo, read-out: Vdss; outline: as §2
[10] = Volume of distribution at steady state in cynomolgus monkey at 5 mg/kg, iv; type: ADME, organism-based, Macaca fascicularis; set-up: dose 5 mg/kg, route intravenous; settings: in vivo, read-out: Vdss
[11] = Ratio of drug level in liver to plasma in Sprague-Dawley rat at 3 mg/kg, po after 12 hrs; type: ADME, organism-based; set-up: dose 3 mg/kg, route oral; settings: liver and plasma; outline: as §1
[12] = Ratio of drug level in liver to plasma in Sprague-Dawley rat at 3 mg/kg, iv after 12 hrs; type: ADME, organism-based; set-up: dose 3 mg/kg, route intravenous; settings: liver and plasma; outline: as §1
Rattus norvegicus [13] = experiment: AUC (0 to infinity) in po dosed Sprague-Dawley rat; type: ADME, organism-based, Plasma; set-up: time infinity, route oral; settings: in vivo; outline: as §2
[14] = Ratio of drug level in liver to plasma in Sprague-Dawley rat at 3 mg/kg, po after 8 hrs; type: ADME, organism-based; set-up: dose 3 mg/kg, route oral; settings: liver and plasma; outline: as §1
[15] = Apparent permeability from apical to basolateral side in human Caco-2 cells at 10 uM; type: ADME, cell-based

Row | Structure (SMILES) | solubility [1] | Kp at 4 h [2] | AUC (Cynomolgus monkey [3]) | AUC (Cynomolgus monkey [4]) | Kp at 1 h [5] | bioavailability [6] | AUC (Rattus norvegicus [7]) | bioavailability [8] | Vd [9] | Vd [10] | Kp at 12 h [11] | Kp at 12 h [12] | AUC (Rattus norvegicus [13]) | Kp at 8 h [14] | Papp A→B at 10 µM [15]
1 | CC(C)CCn1nc(-c2cccs2)c(O)c(C2=Nc3ccc(NS(C)(=O)=O)cc3S(=O)(=O)N2)c1=O | 55 µM (≈ 29.6 µg/mL) | 243 | 10500 ng·h/mL | 124 ng·h/mL | 431 | 1% | 3630 ng·h/mL | 1% | 0.453 L/kg | 0.096 L/kg | 64 | 4 | 27 ng·h/mL | 78 | 0.016 ×10⁻⁶ cm/s
2 | CC(C)(C)CCn1nc(-c2cccs2)c(O)c(C2=Nc3ccc(NS(C)(=O)=O)cc3S(=O)(=O)N2)c1=O | 44 µM (≈ 24.3 µg/mL) |  | 17600 ng·h/mL | 241 ng·h/mL |  |  |  | 1% |  | 0.039 L/kg |  |  |  |  | 0.06 ×10⁻⁶ cm/s

Reference: ChEMBL document CHEMBL1143086, “Novel HCV NS5B polymerase inhibitors derived from 4-(1',1'-dioxo-1',4'-dihydro-1'lambda(6)-benzo[1',2',4']thiadiazin-3'-yl)-5-hydroxy-2H-pyridazin-3-ones. Part 3: Further optimization of the 2-, 6-, and 7'-substituents and initial pharmacokinetic assessments” (Bioorg Med Chem Lett, 2008)
